Assay results published in the array DNA melting data of Ke et al. (doi:10.1101/2024.01.08.574731).

Experiments:
[1] = melting temperature; fluorescence melt of hairpins on a sequencing array, two-state fit, raised by 9.35 °C to match UV melts; conditions: sodium 0.088 M
Method in brief: (§1)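 On a sequenced MiSeq flow cell, library hairpins with annealed Cy3 and quencher oligos were imaged for Cy3 fluorescence in 2.5 °C steps up to 60 °C, in 50 mM Na-HEPES pH 8.0, 25 mM NaCl. Normalisation used pre-quench Cy3 and control constructs. Bootstrapped two-state fits gave melting temperature and folding enthalpy, combined by inverse variance across four replicates and with fitted temperatures raised by 9.35 °C to match UV melts.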

[2] = folding enthalpy; higher = less favourable; fluorescence melt of hairpins on a sequencing array, two-state fit; conditions: sodium 0.088 M
Method in brief: as §1

Sequence	Tm [1] [°C]	folding enthalpy [2] [kJ/mol]
GTGAAGGCGAAAGCCCAC (((..(((....))))))	46.7	-65.1
GTGAAGGGAAACCTTCAC (((((((....)))))))	60	-193
GTGAAGGGAAACCTTTAC ((.((((....)))).))	39.6	-106
GTGAAGGGAAACCTTTGC (..((((....))))..)	31.7	-84.3
GTGAATACGAAAGTACAC (((..(((....))))))	27.5	-52.2
GTGAATGAAAATTCAC ((((((....))))))	52.3	-125
GTGAATGGAAACATCCAC (((.(((....))).)))	34.6	-101
GTGACAGGAAACCGTCAC (((((.(....).)))))	50.4	-145
GTGACCGAAAGGTGACAC ((((((....)))..)))	42.8	-67
GTGACCGAAAGGTTCAC ((((((....))).)))	53	-124
GTGACCGGAAACGACCAC (((..((....))..)))	30.4	-88.9
GTGACCGGAAACGATCAC ((((.((....)).))))	46.6	-166
GTGACCGGAAACGGCCAC (((.(((....))).)))	54.2	-163
GTGACCGGAAACGGTTAC ((.((((....)))).))	54.9	-110
GTGACGCGAAAGCGCAC (((.(((....))))))	58.8	-62.9
GTGACGGGAAACTGTCGC (.(((.(....).))).)	45.8	-118
GTGACTCGAAAGAGCAC (((.(((....))))))	48.1	-109
GTGACTCGAAAGAGGCAC (((.(((....))).)))	67.9	-144
GTGACTGGAAACAGTCGC (.(((((....))))).)	56.2	-128
GTGAGAGGAAACTTTCAC ((((.((....)).))))	35.1	-99.6
GTGAGCGAAAGCTAACAC ((((((....)))..)))	44	-64.5
GTGAGCGAAAGCTAGCAC ((((((....)))..)))	40.4	-47.9
GTGAGCGAAAGCTGCAC ((((((....))).)))	48.7	-57.7

Sequence	Tm [1] [°C]	folding enthalpy [2] [kJ/mol]
GTGAGCGAAAGCTGCCAC ((((((....)))..)))	37.6	-35.6
GTGAGCGCGAAAGCGCAC (((..(((....))))))	52.2	-46.6
GTGAGCTCGAAAGAGCAC (((..(((....))))))	65	-41.7
GTGAGGCCGAAAGGCCAC (((..(((....))))))	50.3	-48.9
GTGAGGGGAAACCCTCAC (((((((....)))))))	67.7	-140
GTGAGGGGAAACCCTCGC (.(((((....))))).)	53.5	-142
GTGAGGGGAAACCTTCGC (.((.((....)).)).)	33.6	-90
GTGAGTGGAAACACTTAC ((.((((....)))).))	44.8	-120
GTGAGTGGAAACATTCAC ((((.((....)).))))	43.9	-142
GTGAGTGGAAACGTTCAC ((((..(....)..))))	28.4	-46.9
GTGATAGGAAACTACCAC (((.(((....))).)))	33.5	-114
GTGATATCGAAAGATCAC (((..(((....))))))	37.1	-116
GTGATCCGAAAGGAGCAC (((.(((....))).)))	66.4	-174
GTGATCGAAAGATATCAC ((((((....)))..)))	34.5	-75.5
GTGATCGAAAGATGCCAC ((((((....)))..)))	24.4	-47.9
GTGATCGAAAGATTTCAC ((((((....)))..)))	27.6	-60
GTGATCGGAAACGACCAC (((.(((....))).)))	47.6	-176
GTGATCGGAAACGATCGC (.(((((....))))).)	57.6	-152
GTGATGGAAACATCAC ((((((....))))))	56.7	-175
GTGATGGCGAAAGCCCAC (((..(((....))))))	41.2	-61
GTGATGGGAAACCATCAC (((((((....)))))))	64.6	-183
GTGATGGGAAACTGTCAC ((((..(....)..))))	39.1	-136
GTGATTGCGAAAGCACAC (((..(((....))))))	38.1	-60.2

Sequence	Tm [1] [°C]	folding enthalpy [2] [kJ/mol]
GTGCAACGAAAGTTACAC (((.(((....))).)))	44.9	-94.7
GTGCAAGAAATTGCAC ((((((....))))))	56.6	-151
GTGCAAGCGAAAGCTCAC (((..(((....))))))	42.9	-56.1
GTGCAAGGAAACTCGCAC ((((.((....)).))))	45.1	-133
GTGCAAGGAAACTTGTGC (..((((....))))..)	37.4	-93.8
GTGCACCGAAAGGTCCAC (((.(((....))).)))	45.2	-114
GTGCACGAAAGTGCCCAC ((((((....)))..)))	40.7	-31.7
GTGCACGAAAGTGCGCAC ((((((....)))..)))	58	-44.1
GTGCACGAAAGTGCTCAC ((((((....)))..)))	43.3	-29.4
GTGCAGAAATGCAC (((((....)))))	57.1	-107
GTGCAGCCGAAAGGCCAC (((..(((....))))))	49.1	-53
GTGCAGCGAAAGCTACAC (((.(((....))).)))	54.1	-130
GTGCAGGGAAACCTGCGC (.(((((....))))).)	58.9	-110
GTGCATCGAAAGATCAC (((.(((....))))))	46.8	-101
GTGCATGAAAATGCAC ((((((....))))))	67	-132
GTGCATTCGAAAGAACAC (((..(((....))))))	23.8	-31.9
GTGCCAGAAATGGCAC ((((((....))))))	67.8	-154
GTGCCAGGAAACTAGCAC ((((.((....)).))))	43.2	-118
GTGCCCGAAAGGGATCAC ((((((....)))..)))	40.3	-55.4
GTGCCCGAAAGGGCTCAC ((((((....)))..)))	45.5	-31
GTGCCCGAAAGGGGGCAC ((((((....)))..)))	69.1	-92.9
GTGCCCGAAAGGGTCAC ((((((....))).)))	55	-75.8
GTGCCCGAAAGGGTGCAC ((((((....)))..)))	55.3	-61.2

Sequence	Tm [1] [°C]	folding enthalpy [2] [kJ/mol]
GTGCCCGGAAACGGGTAC ((.((((....)))).))	62.9	-125
GTGCCCGGAAACGGGTGC (..((((....))))..)	53.9	-91.6
GTGCCCTCGAAAGAGCAC (((..(((....))))))	43	-78.5
GTGCCGACGAAAGTCCAC (((..(((....))))))	53.8	-35.2
GTGCCGCGAAAGCGTCAC (((.(((....))).)))	61.7	-122
GTGCCTGCGAAAGCACAC (((..(((....))))))	55	-30.3
GTGCCTGGAAACAGACAC (((.(((....))).)))	46.9	-120
GTGCCTGGAAACAGGTGC (..((((....))))..)	48.9	-97
GTGCGAGGAAACCCACAC (((.(.(....).).)))	24.6	-43.4
GTGCGAGGAAACTTGCAC ((((.((....)).))))	53.7	-226
GTGCGCACGAAAGTGCAC (((..(((....))))))	64	-47.7
GTGCGCCGAAAGGCACAC (((.(((....))).)))	63.7	-121
GTGCGCGAAAGCGATCAC ((((((....)))..)))	41	-56.1
GTGCGCGAAAGCGCCCAC ((((((....)))..)))	43.3	-28.8
GTGCGCGAAAGCGTCAC ((((((....))).)))	58.6	-88
GTGCGCGAAAGCGTCCAC ((((((....)))..)))	36.4	-41.4
GTGCGCGGAAACGCGTGC (..((((....))))..)	57	-69.9
GTGCGGGGAAACCTGCAC ((((.((....)).))))	58.7	-123
GTGCGGGGAAACTCGCGC (.(((.(....).))).)	53.5	-100
GTGCTACGAAAGTAACAC (((.(((....))).)))	46.7	-137
GTGCTACGAAAGTACAC (((.(((....))))))	45.3	-107
GTGCTCCGAAAGGAACAC (((.(((....))).)))	52.2	-195
